Data set [1] has as its system HEK293. Kind of data set: Cytotoxicity against human HEK293 cells assessed as cell survival after 48 hrs by MTT assay. In kind it is functional. To be noted: HEK293, 48 h, read-out: LC50 (the source's name). A digest of the protocol:
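HEK 293 cells were cultured in DMEM with 10% FBS and antibiotics at 37 °C in 5% CO₂. At 60–70% confluence they were treated for 48 h with various concentrations, diluted in DMEM from 100 mM DMSO stocks. Survival was read by MTT. LC₅₀ is the concentration killing 50% of cells. Data are mean ± SD of three independent experiments.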
On the technique in general: Formazan colour is commonly taken as a measure of viable cells.

Data set [2] relates to HEK293. Kind of data set: Induction of apoptosis in human HEK293 cells assessed as increase in Bax protein expression at 15 to 25 uM after 48 hrs by Western blot analysis. In kind it is functional, cell-based. A digest of the protocol: (§1)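 Whole-cell extracts from HEK 293 cells after 48 h at graded concentrations, Western blotted for caspase-3, Bax, Bcl-XL and PARP (cleaved 86 kDa fragment); β-actin as loading control.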

In the next data set the test system is Vero. Kind of data set: Cytotoxicity activity against african green monkey Vero assessed as cell survival at 12 uM after 48 hrs by MTT assay. It is filed as cell-based. To be noted: chlorocebus sabaeus.
Data set [3] in a line: Anticlonogenic activity against african green monkey Vero after 48 hrs by crystal violet staining. The note with it: chlorocebus sabaeus, Vero cells; read-out: LC50. In kind it is ADME, cell-based. The gist of the method:
(§2)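 HEK 293 and Vero cells were grown in DMEM with 10% FBS and 1% penicillin/streptomycin at 37 °C in 5% CO₂. At 60–70% confluence they were exposed for 48 h to a range of concentrations, diluted in DMEM from 100 mM DMSO stocks. Colony survival is expressed as %. Values are mean ± SD of three independent experiments; LC₅₀ is the concentration killing half the cells.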

The subject of data set [4] is HEK293. Kind of data set: Induction of cell cycle arrest in human HEK293 cells assessed as accumulation at sub-G0 phase after 48 hrs by propidium iodide staining-based FACS analysis. In kind it is functional. (In general: Flow cytometry measures light scatter and fluorescence of single cells or particles in a stream.)
Data set [5] has as its system HEK293. Kind of data set: Cytotoxicity against human HEK293 cells assessed as cell survival at 12 uM after 24 hrs by MTT assay. It is filed as functional, cell-based.
Data set [6] relates to HEK293. Kind of data set: Anticlonogenic activity against human HEK293 cells after 48 hrs by crystal violet staining. In kind it is functional. The note with it: HEK293, 48 h, read-out: LC50 (the source's name). The gist of the method:
as §2

In the next data set the test system is MCF7. Kind of data set: Cytotoxicity against human MCF7 cells assessed as cell survival at 15 uM after 48 hrs by MTT assay. It is filed as functional. The note with it: MCF7, 48 h, read-out: Activity. The gist of the method:
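MTT survival of MCF 7 breast cancer cells, with MCF 10A as normal comparator; 48 h exposure. MCF 7 in DMEM with 10% FBS; MCF 10A in DMEM/F-12 with 10% FBS plus hydrocortisone, cholera toxin, insulin, EGF and L-glutamine. Mean ± SD of three independent experiments.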

Data set [7] concerns HEK293. Kind of data set: Induction of apoptosis in human HEK293 cells assessed as increase in apoptotic nuclei at 35 uM after 48 hrs by DAPI staining-based fluorescence microscopic analysis. In kind it is functional. The gist of the method:
(§3)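 HEK 293 cells exposed 48 h to 0, 15, 25 or 35 μM, nuclei stained with DAPI and apoptotic nuclei counted by fluorescence imaging; three replicates.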

The test system of data set [8] is HEK293. Kind of data set: Induction of cell cycle arrest in human HEK293 cells assessed as accumulation at S phase at 15 uM after 48 hrs by propidium iodide staining-based FACS analysis (reference value: 16.91 +/- 1.0%). It is filed as functional.
Data set [9] deals with T1, DNA topoisomerase 2-alpha (Homo sapiens, UniProt P11388). Kind of data set: Inhibition of topoisomerase 2 alpha-mediated DNA relaxation activity in human HEK293 cells assessed as increase in supercoiled DNA at 5 to 25 uM […] by agarose gel electrophoresis. It is filed as cell-based.
The nature of data set [10]: Cytotoxicity activity against african green monkey Vero assessed as cell survival at 100 uM after 48 hrs by MTT assay. It is filed as cell-based. To be noted: chlorocebus sabaeus, Vero cells; read-out: Activity. The gist of the method: (§4)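 MTT survival of HEK 293 and Vero cells after 48 h with compound at graded concentrations. DMEM, 10% FBS, 37 °C, 5% CO2; dilutions in DMEM from 100 mM DMSO stock, added at 60–70% confluence. Mean ± SD of three independent experiments.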

The target in data set [11] is T1, DNA topoisomerase 2-alpha. Kind of data set: Inhibition of topoisomerase 2 alpha-mediated DNA relaxation activity in human HEK293 cells assessed as increase in supercoiled DNA at 35 uM after 3 to 4 hrs by agarose gel electrophoresis in presence of 20 to 250 mM ATP. In kind it is cell-based.
Data set [12] has as its system HEK293. Kind of data set: Induction of cell cycle arrest in human HEK293 cells assessed as accumulation at G2/M phase at 35 uM after 48 hrs by propidium iodide staining-based FACS analysis (reference value: 7.5 +/- 1.0%). It is filed as functional.
Data set [13] concerns HEK293. Kind of data set: Induction of apoptosis in human HEK293 cells assessed as increase in apoptotic nuclei at 15 uM after 48 hrs by DAPI staining-based fluorescence microscopic analysis. In kind it is functional. The gist of the method:
as §3

For data set [14], the system named is HEK293. Kind of data set: Induction of apoptosis in human HEK293 cells assessed as increase in apoptotic nuclei at 25 uM after 48 hrs by DAPI staining-based fluorescence microscopic analysis. It is filed as functional. The gist of the method:
as §3

Data set [15] concerns HEK293. Kind of data set: Induction of apoptosis in human HEK293 cells assessed as increase in caspase 3 expression at 15 to 25 uM after 48 hrs by Western blot analysis. It is filed as functional, cell-based. A digest of the protocol:
as §1
On the technique in general: Immunoblotting shows a protein as a band on a membrane.

In data set [16] the test system is HEK293. Kind of data set: Cytotoxicity against human HEK293 cells assessed as cell survival at 12 uM after 48 hrs by MTT assay. In kind it is functional. To be noted: HEK293, 48 h, read-out: Activity. The gist of the method: as §4
In data set [17] the target is T1, DNA topoisomerase 2-alpha. Kind of data set: Inhibition of human topoisomerase 2 alpha-mediated relaxation of pRYG plasmid DNA at 100 uM by agarose gel electrophoresis. The gist of the method:
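250 ng supercoiled pRYG plasmid, 2–4 units hTopoIIα, 100 μM compound, ATP-containing Tris pH 8 buffer, 20 μL, 37 °C 30 min; SDS/proteinase K stop; 1% agarose in TAE without EtBr, post-stained 0.5 μg/mL EtBr; products quantified densitometrically.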

Data on one compound can be found in ChEMBL document CHEMBL1914308, “N-fused imidazoles as novel anticancer agents that inhibit catalytic activity of topoisomerase IIα and induce apoptosis in G1/S phase” (J Med Chem, 2011).

Calls of active or inactive are those of the source. No cut-off for these calls is given here. Bounds are passed on as bounds.

T1 sequence (P11388 whole entry): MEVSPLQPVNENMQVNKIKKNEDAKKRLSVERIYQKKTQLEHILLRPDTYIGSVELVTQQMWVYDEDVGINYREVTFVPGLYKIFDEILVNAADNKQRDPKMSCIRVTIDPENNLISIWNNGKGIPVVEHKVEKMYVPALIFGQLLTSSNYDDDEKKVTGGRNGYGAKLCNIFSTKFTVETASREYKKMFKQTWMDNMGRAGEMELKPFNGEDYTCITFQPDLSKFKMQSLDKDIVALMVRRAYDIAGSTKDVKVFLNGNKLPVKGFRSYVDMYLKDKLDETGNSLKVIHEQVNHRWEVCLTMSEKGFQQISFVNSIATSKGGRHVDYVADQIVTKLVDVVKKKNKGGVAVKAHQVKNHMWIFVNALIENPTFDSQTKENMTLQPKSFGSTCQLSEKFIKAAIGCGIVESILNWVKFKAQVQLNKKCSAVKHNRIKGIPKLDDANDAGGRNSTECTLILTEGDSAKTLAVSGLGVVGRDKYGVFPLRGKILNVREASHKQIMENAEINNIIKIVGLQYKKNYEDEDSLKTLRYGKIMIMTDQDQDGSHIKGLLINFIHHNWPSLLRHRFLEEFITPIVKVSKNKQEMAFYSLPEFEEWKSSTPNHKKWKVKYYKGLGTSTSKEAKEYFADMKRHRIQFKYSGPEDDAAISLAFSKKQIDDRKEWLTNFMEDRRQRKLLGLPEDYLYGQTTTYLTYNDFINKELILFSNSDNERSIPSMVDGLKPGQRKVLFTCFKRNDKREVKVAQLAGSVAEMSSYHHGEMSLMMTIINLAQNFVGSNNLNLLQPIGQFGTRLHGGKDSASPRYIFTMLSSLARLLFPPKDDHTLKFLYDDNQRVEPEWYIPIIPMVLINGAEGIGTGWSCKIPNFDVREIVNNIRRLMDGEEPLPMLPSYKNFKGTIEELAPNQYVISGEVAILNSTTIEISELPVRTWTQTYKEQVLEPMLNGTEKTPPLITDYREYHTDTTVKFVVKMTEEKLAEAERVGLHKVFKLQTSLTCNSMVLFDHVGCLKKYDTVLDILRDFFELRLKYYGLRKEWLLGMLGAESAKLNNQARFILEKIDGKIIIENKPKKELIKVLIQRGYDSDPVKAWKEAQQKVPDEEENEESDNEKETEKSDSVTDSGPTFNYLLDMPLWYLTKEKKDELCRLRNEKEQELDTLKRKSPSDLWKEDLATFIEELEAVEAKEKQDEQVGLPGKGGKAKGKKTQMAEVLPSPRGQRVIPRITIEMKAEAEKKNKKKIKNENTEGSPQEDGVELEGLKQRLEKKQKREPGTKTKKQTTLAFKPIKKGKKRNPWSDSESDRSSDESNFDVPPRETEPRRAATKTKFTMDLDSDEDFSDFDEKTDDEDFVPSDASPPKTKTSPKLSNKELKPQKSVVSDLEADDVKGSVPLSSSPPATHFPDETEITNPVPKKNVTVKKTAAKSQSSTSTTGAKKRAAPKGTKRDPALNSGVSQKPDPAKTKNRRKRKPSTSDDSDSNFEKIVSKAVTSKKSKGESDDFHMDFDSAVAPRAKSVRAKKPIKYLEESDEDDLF

As to `CC(C)(C)Nc1c(-c2ccc(C(=O)O)cc2)nc2ccccn12`, the CC50 in the data set with HEK293 [1] amounted to 12 µM; in the data set with HEK293 [6], 30 µM. The result with HEK293 [2], with HEK293 [5] and in the data set on HEK293 [15] was Active. For the same compound, the Activity result in the data set on Vero was “Non-toxic”; in the data set on HEK293 [4], “Dose-dependent effect”; in the data set on HEK293 [7], 80%; in the data set on HEK293 [8], 13.92%; in the data set with HEK293 [12] it was 5.56%; in the data set with HEK293 [13], 20%. The Activity in the data set on HEK293 [14] is 40%. The CC50 at 48 h in data set [3] is 98 µM. Also, the viability at 15 µM in the data set with MCF7 was 50%. Further, the inhibition entry in data set [9] and in data set [17] was “Active” in each case. In addition, the viability at 48 h, 100 µM in data set [10] is less than 50%. Also, the inhibition result in [11] is “inactive”. Besides, the viability at 12 µM in the data set on HEK293 [16] was more than 50%.
